Measurements: ChEMBL document CHEMBL3593162, “Novel 9-Alkyl- and 9-Alkylidene-Substituted 1α,25-Dihydroxyvitamin D3 Analogues: Synthesis and Biological Examinations” (J Med Chem, 2015)

Experiments:
[1] = test system: Rattus norvegicus; experiment: Induction of bone calcium mobilization into serum of Sprague-Dawley rat assessed as serum calcium level at 780 pmol, ip administered 4 doses at 24 hrs interval measured 24 hrs post last dose (reference value: 4.9 mg/dL); assay type: functional
In short: (§1)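 Group-housed rats on Diet 11 (0.47% Ca) + AEK oil for 1 week, then 0.02% Ca for 3 weeks, then 0.47% Ca for 1 week, then 2 weeks on 0.02% Ca. Dosing in the final week: four ip doses about 24 h apart. Blood taken from the severed neck 24 h after the last dose; serum calcium measured as the bone calcium mobilization index.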

[2] = test system: Rattus norvegicus; experiment: Induction of bone calcium mobilization into serum of Sprague-Dawley rat assessed as total serum calcium level at 260 pmol, ip administered 4 doses at 24 hrs interval measured 24 hrs post last dose (reference value: 4.5 mg/dL); assay type: functional; in short: as §1
[3] = Induction of transcriptional activity in rat ROS 17/2.8 cells after 16 hrs by 24-hydroxylase luciferase reporter gene assay; assay type: functional; details: for EC50: Rattus norvegicus, 16 h, read-out: ED50 (the source's name)
In short: (§2)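 ROS 17/2.8 cells stably transfected with 24-hydroxylase promoter–luciferase reporter, dosed over a range of concentrations. Harvested 16 h after dosing; luciferase read on a luminometer. ED50 is the concentration raising luciferase activity by 50%, from dose-response curves. Ratio = ED50 of 1α,25-(OH)2D3 / ED50 of analogue.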

[4] = test system: HL-60; experiment: Induction of differentiation of human HL60 promyelocytes to monocytes after 4 days by nitro blue tetrazolium reduction assay; assay type: functional; details: for EC50: Homo sapiens, HL-60, 96 h, read-out: ED50 (the source's name)
In short: (§3)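 HL-60 cells grown in RPMI-1640 with 10% FBS at 37 °C, 5% CO2, plated at 1.2 × 10^5 cells/plate. Dosed in duplicate 18 h after plating (final ethanol <0.2%). After 4 days, NBT reduction read by counting 200 cells for formazan deposits. ED50 is the concentration giving 50% maturation, from dose-response curves; repeated 2 to 3 times, mean reported. Ratio = ED50 of 1α,25-(OH)2D3 / ED50 of analogue.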

[5] = test system: Rattus norvegicus; experiment: Induction of bone calcium mobilization into serum of Sprague-Dawley rat assessed as serum calcium level at 87 pmol, ip administered 4 doses at 24 hrs interval measured 24 hrs post last dose (reference value: 4.9 mg/dL); assay type: functional; in short: as §1
[6] = biological target: T1, Vitamin D3 receptor (Rattus norvegicus, UniProt P13053); experiment: Displacement of [3H]-1alpha25-(OH)2D3 from full length recombinant rat vitamin D receptor by scintillation counting analysis
T1 sequence (P13053 whole entry): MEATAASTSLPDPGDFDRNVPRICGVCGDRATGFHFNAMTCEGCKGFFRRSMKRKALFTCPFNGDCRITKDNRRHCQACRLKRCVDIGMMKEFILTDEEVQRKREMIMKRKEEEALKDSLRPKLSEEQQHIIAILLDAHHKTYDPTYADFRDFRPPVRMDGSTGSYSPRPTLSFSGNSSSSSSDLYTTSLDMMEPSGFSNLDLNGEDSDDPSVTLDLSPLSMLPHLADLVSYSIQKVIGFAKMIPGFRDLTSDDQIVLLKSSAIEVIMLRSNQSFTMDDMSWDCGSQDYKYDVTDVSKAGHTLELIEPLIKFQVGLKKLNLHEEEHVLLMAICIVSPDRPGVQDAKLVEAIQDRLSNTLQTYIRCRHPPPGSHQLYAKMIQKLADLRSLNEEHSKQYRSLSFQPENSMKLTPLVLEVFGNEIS
In short: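 [3H]-1α,25(OH)2D3 at 1 nM final plus unlabeled ligand (ethanol ≤10%), incubated overnight on ice. Bound ligand captured on hydroxylapatite, washed with Tris–EDTA/0.5% Triton X-100, scintillation counted. Ki from dose-response curves using Kd 0.2 nM; duplicates on two to three occasions.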

[7] = test system: HL-60; experiment: Potency index, ratio of 1alpha,25-(OH)2D3 ED50 to compound ED50 for induction of differentiation of human HL60 promyelocytes to monocytes; assay type: functional; in short: as §3
[8] = test system: Rattus norvegicus; experiment: Induction of bone calcium mobilization into serum of Sprague-Dawley rat assessed as total serum calcium level at 35100 pmol, ip administered 4 doses at 24 hrs interval measured 24 hrs post last dose (reference value: 4.5 mg/dL); assay type: functional; in short: as §1
[9] = test system: Rattus norvegicus; experiment: Induction of bone calcium mobilization into serum of Sprague-Dawley rat assessed as total serum calcium level at 7020 pmol, ip administered 4 doses at 24 hrs interval measured 24 hrs post last dose (reference value: 4.5 mg/dL); assay type: functional; in short: as §1
[10] = test system: Rattus norvegicus; experiment: Induction of intestinal calcium transport in Sprague-Dawley rat assessed as ratio of serosal calcium to mucosal calcium level at 35100 pmol, ip administered 4 doses at 24 hrs interval measured 24 hrs post last dose by everted gut sac method (reference value: 4.3); assay type: functional
[11] = test system: Rattus norvegicus; experiment: Induction of intestinal calcium transport in Sprague-Dawley rat assessed as ratio of serosal calcium to mucosal calcium level at 7020 pmol, ip administered 4 doses at 24 hrs interval measured 24 hrs post last dose by everted gut sac method (reference value: 4.3); assay type: functional
[12] = Potency index, ratio of 1alpha,25-(OH)2D3 ED50 to compound ED50 for induction of transcriptional activity in rat ROS 17/2.8 cells; assay type: functional; in short: as §2
[13] = biological target: T2, Vitamin D3 receptor (Rattus norvegicus) (UniProt P13053); experiment: Potency index, ratio of 1alpha,25-(OH)2D3 Ki to compound Ki for full length recombinant rat vitamin D receptor
T2 sequence (whole entry): T1 sequence (P13053 whole entry)

[14] = test system: Rattus norvegicus; experiment: Induction of intestinal calcium transport in Sprague-Dawley rat assessed as ratio of serosal calcium to mucosal calcium level at 7020 pmol, ip administered 4 doses at 24 hrs interval measured 24 hrs post last dose by everted gut sac method (reference value: 4.1); assay type: functional
[15] = test system: Rattus norvegicus; experiment: Induction of bone calcium mobilization into serum of Sprague-Dawley rat assessed as serum calcium level at 35100 pmol, ip administered 4 doses at 24 hrs interval measured 24 hrs post last dose (reference value: 4.9 mg/dL); assay type: functional; in short: as §1
[16] = test system: Rattus norvegicus; experiment: Induction of intestinal calcium transport in Sprague-Dawley rat assessed as ratio of serosal calcium to mucosal calcium level at 780 pmol, ip administered 4 doses at 24 hrs interval measured 24 hrs post last dose by everted gut sac method (reference value: 4.1); assay type: functional
[17] = test system: Rattus norvegicus; experiment: Induction of intestinal calcium transport in Sprague-Dawley rat assessed as ratio of serosal calcium to mucosal calcium level at 35100 pmol, ip administered 4 doses at 24 hrs interval measured 24 hrs post last dose by everted gut sac method (reference value: 4.1); assay type: functional
[18] = test system: Rattus norvegicus; experiment: Induction of bone calcium mobilization into serum of Sprague-Dawley rat assessed as serum calcium level at 7020 pmol, ip administered 4 doses at 24 hrs interval measured 24 hrs post last dose (reference value: 4.9 mg/dL); assay type: functional; in short: as §1
[19] = test system: Rattus norvegicus; experiment: Induction of bone calcium mobilization into serum of Sprague-Dawley rat assessed as total serum calcium level at 105300 pmol, ip administered 4 doses at 24 hrs interval measured 24 hrs post last dose (reference value: 4.5 mg/dL); assay type: functional; in short: as §1
[20] = test system: Rattus norvegicus; experiment: Induction of intestinal calcium transport in Sprague-Dawley rat assessed as ratio of serosal calcium to mucosal calcium level at 105300 pmol, ip administered 4 doses at 24 hrs interval measured 24 hrs post last dose by everted gut sac method (reference value: 4.3); assay type: functional

Q: Which Activity [1] does the source give for `C=C1/C(=C\C=C2/CCC[C@]3(C)[C@@H]([C@H](C)CCCC(C)(C)O)CC[C@@H]23)C[C@@H](O)C[C@@H]1O` [CALCITRIOL] here?
A: 7.3 mg/dL

Q: What about the Activity [2] of the same compound?
A: 5.6 mg/dL

Q: And the ED50 [3]?
A: 3 ×10⁻¹⁰ M

Q: And the ED50 [4]?
A: 2 ×10⁻⁹ M

Q: And the Activity [5]?
A: 6.2 mg/dL

Q: For `C=C1CC[C@]2(C)[C@@H]([C@H](C)CCCC(C)(C)O)CC[C@H]2/C1=C/C=C1C[C@@H](O)C[C@H](O)C1`, which Ki [6] is on record?
A: 20 nM

Q: What about the “Ratio ED50” value [7] of the same compound?
A: 0.002

Q: And the Activity [8]?
A: 4.4 mg/dL

Q: What about the ED50 [3] of the same compound?
A: 5 ×10⁻⁸ M

Q: What about the Activity [9] of the same compound?
A: 4.3 mg/dL

Q: What about the Ratio [10] of the same compound?
A: 4.6

Q: And the EC50 [4]?
A: 1000 nM

Q: And the Ratio [11]?
A: 5.3

Q: What about the “Ratio ED50” value [12] of the same compound?
A: 0.006

Q: What about the Ratio Ki [13] of the same compound?
A: 0.005

Q: What does the source list for `C=C1CC[C@]2(C)[C@@H]([C@H](C)CCCC(C)(C)O)CC[C@H]2/C1=C/C=C1/C[C@@H](O)C[C@H](O)[C@H]1C`?
A: Ki [6]: > 10000 nM; Ratio ED50 [7]: 0.0001; EC50 [3]: 1000 nM; EC50 [4]: 10000 nM; Ratio ED50 [12]: 0.0001; Ratio Ki [13]: < 1e-05

Q: Which Ratio [14] does the source give for `C[C@H](CCCC(C)(C)O)[C@H]1CC[C@H]2/C(=C/C=C3C[C@@H](O)C[C@H](O)C3)[C@@H](C)CC[C@]12C` here?
A: 10.1

Q: And the Ki [6]?
A: 0.2 nM

Q: What about the Activity [1] of the same compound?
A: 4.8 mg/dL

Q: And the “Ratio ED50” value [7]?
A: 0.2

Q: And the Activity [15]?
A: 5.4 mg/dL

Q: And the ED50 [3]?
A: 3 ×10⁻¹⁰ M

Q: And the Ratio [16]?
A: 5

Q: What about the ED50 [4] of the same compound?
A: 9 ×10⁻⁹ M

Q: And the Ratio [17]?
A: 8.8

Q: And the “Ratio ED50” value [12]?
A: 1

Q: And the Ratio Ki [13]?
A: 0.5

Q: What about the Activity [18] of the same compound?
A: 4.5 mg/dL

Q: What does the source list for `C/C=C1\CC[C@]2(C)[C@@H]([C@H](C)CCCC(C)(C)O)CC[C@H]2\C1=C\C=C1C[C@@H](O)C[C@H](O)C1`?
A: Ki [6]: > 10000 nM; Ratio ED50 [7]: 0.0001; EC50 [3]: 1000 nM; Activity [9]: 4.6 mg/dL; Activity [19]: 4.5 mg/dL; Ratio [20]: 7.3; EC50 [4]: 10000 nM; Ratio [11]: 6.6; Ratio ED50 [12]: 0.0001; Ratio Ki [13]: < 1e-05

Q: What does the source list for `C=C1CC[C@]2(C)[C@@H]([C@H](C)CCCC(C)(C)O)CC[C@H]2/C1=C/C=C1/C[C@@H](O)C[C@H](O)[C@@H]1C`?
A: Ki [6]: > 10000 nM; Ratio ED50 [7]: 0.0001; ED50 [3]: 9 ×10⁻⁸ M; EC50 [4]: 10000 nM; Ratio ED50 [12]: 0.003; Ratio Ki [13]: < 1e-05

Q: Which results are given for `C=C1/C(=C\C=C2/[C@H](C)CC[C@]3(C)[C@@H]([C@H](C)CCCC(C)(C)O)CC[C@@H]23)C[C@@H](O)C[C@@H]1O`?
A: Ki [6]: 20 nM; Ratio ED50 [7]: 0.0001; Activity [8]: 4.6 mg/dL; ED50 [3]: 5 ×10⁻⁸ M; Activity [9]: 4.3 mg/dL; Ratio [10]: 6.2; ED50 [4]: 5 ×10⁻⁶ M; Ratio [11]: 7.9; Ratio ED50 [12]: 0.006; Ratio Ki [13]: 0.005
